{
  "source": "ChEMBL document CHEMBL5678799",
  "about": "(Biochem J, 2009)",
  "key": {"[1]": {"target": "MAP kinase-activated protein kinase 5 (Homo sapiens) (UniProt Q8IW41)", "assay": "Inhibition of recombinant human His6-tagged PRAK (1 to 471 residues) expressed in baculovirus infected Sf21 cells assessed as remaining activity at 10 uM using phosphorylase b peptide as substrate incubated for 30 mins in presence of [gamma-33P]ATP by filter binding method relative to control", "method_in_brief": "(§1)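 Robotic radiometric panel assay, 30 min at room temperature (21 °C), with 10 mM magnesium acetate. […] Compound at 1 or 10 µM. Residual activity expressed relative to compound-free control; triplicate average ± S.D.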"}, "[2]": {"target": "Serine/threonine-protein kinase pim-2 (Homo sapiens) (UniProt Q9P1W9)", "sequence (Q9P1W9 whole entry, looked up, the tested form may be a part)": "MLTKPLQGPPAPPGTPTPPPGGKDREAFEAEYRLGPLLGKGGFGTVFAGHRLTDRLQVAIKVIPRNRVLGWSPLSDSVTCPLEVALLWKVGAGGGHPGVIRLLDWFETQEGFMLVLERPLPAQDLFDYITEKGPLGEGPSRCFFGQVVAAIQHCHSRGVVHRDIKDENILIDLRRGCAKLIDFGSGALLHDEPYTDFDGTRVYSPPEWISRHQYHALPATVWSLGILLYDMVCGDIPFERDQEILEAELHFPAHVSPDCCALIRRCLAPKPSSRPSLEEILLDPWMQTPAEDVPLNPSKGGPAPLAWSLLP", "assay": "Inhibition of recombinant human N-terminal GST-tagged PIM2 (2 to 334 residues) expressed in Escherichia coli assessed as remaining activity at 10 uM using RSRHSSYPAGT as substrate incubated for 30 mins in presence of [gamma-33P]ATP by filter binding method relative to control", "method_in_brief": "(§2)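 Radiometric kinase panel run robotically at room temperature (21 °C) for 30 min, linear in time and enzyme. […] Activity is expressed as percent of control without compound, from triplicate determinations ± S.D.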"}, "[3]": {"target": "Phosphorylase b kinase gamma catalytic chain, skeletal muscle/heart isoform (Homo sapiens) (UniProt Q16816)", "sequence (Q16816 whole entry, looked up, the tested form may be a part, canonical isoform)": "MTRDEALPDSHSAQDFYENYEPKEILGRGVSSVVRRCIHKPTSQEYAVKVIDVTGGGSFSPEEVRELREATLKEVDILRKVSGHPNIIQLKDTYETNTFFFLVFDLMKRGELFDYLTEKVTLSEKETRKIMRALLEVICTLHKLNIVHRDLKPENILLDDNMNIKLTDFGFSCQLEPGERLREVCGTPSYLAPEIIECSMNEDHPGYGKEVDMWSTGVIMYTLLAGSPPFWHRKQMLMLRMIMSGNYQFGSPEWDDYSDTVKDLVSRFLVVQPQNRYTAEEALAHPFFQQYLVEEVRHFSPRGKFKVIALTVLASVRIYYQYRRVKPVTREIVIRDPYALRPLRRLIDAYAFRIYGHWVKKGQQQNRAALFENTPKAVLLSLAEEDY", "assay": "Inhibition of recombinant human N-terminal GST-tagged PHKgamma1 (2 to 297 residues) expressed in Escherichia coli assessed as remaining activity at 1 uM using phosphorylase b peptide as substrate incubated for 30 mins in presence of [gamma-33P]ATP by filter binding method relative to control", "method_in_brief": "(§3)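 Incubation was 30 min at room temperature (21 °C) under conditions linear with time and enzyme amount. Activity is reported as percent of control lacking compound, triplicate mean ± S.D.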"}, "[4]": {"target": "mTORC1 (Homo sapiens) (UniProt P42345+Q8N122+Q9BVC4)", "conditions": "HEK293, dose 30-1000 nM, time 30.0 min"}, "[5]": {"target": "MAP kinase-interacting serine/threonine-protein kinase 1 (Homo sapiens) (UniProt Q9BUB5)", "sequence (Q9BUB5 whole entry, looked up, the tested form may be a part)": "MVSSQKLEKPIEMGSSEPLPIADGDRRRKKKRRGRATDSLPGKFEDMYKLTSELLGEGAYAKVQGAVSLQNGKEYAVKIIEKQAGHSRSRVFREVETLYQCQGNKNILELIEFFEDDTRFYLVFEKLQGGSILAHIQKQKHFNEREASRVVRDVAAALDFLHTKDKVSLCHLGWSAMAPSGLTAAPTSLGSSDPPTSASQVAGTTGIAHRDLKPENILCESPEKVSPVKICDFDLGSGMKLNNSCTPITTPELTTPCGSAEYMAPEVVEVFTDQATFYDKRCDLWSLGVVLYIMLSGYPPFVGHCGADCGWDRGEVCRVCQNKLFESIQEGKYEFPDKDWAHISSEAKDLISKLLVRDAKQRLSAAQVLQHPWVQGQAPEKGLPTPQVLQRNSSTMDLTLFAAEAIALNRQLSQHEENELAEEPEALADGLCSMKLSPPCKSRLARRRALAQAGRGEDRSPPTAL", "assay": "Inhibition of recombinant human N-terminal GST-tagged C-terminal His6-tagged MNK1 (2 to 424 residues) expressed in Escherichia coli assessed as remaining activity at 1 uM using eIF4E as substrate incubated for 30 mins in presence of [gamma-33P]ATP by filter binding method relative to control"}, "[6]": {"target": "Mitogen-activated protein kinase 13 (Homo sapiens) (UniProt O15264)", "sequence (O15264 whole entry, the tested form may be a part)": "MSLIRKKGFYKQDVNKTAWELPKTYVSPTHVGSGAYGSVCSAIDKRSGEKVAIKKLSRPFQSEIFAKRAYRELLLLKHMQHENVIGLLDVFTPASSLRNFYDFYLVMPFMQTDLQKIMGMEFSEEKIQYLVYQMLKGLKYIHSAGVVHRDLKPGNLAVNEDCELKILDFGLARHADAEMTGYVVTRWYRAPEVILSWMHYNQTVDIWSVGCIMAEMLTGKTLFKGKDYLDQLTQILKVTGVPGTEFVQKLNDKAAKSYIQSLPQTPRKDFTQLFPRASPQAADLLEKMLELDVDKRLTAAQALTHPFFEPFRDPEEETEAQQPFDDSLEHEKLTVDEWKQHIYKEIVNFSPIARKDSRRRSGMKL", "assay": "Inhibition of recombinant human GST-tagged P38delta (1 to 365 residues) expressed in Escherichia coli assessed as remaining activity at 10 uM using MBP as substrate incubated for 30 mins in presence of [gamma-33P]ATP by filter binding method relative to control", "method_in_brief": "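Kinase panel run robotically at 21 °C for 30 min, linear in time and enzyme. […] Compound tested at 1 or 10 µM. Activity given as percentage of incubations without compound, mean of triplicates ± S.D.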"}, "[7]": {"target": "MAP kinase-activated protein kinase 2 (Homo sapiens) (UniProt P49137)", "sequence (P49137 whole entry, looked up, the tested form may be a part)": "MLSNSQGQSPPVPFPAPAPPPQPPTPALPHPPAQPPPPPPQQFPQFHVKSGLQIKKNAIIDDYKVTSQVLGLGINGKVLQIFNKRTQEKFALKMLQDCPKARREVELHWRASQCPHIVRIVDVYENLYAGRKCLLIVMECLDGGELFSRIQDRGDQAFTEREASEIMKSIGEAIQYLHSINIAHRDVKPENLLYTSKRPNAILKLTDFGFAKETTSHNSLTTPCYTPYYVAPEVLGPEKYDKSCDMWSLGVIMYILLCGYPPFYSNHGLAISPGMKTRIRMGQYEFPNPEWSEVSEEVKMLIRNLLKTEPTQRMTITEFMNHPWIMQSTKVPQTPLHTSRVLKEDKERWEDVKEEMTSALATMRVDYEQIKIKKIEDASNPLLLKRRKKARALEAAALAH", "assay": "Inhibition of recombinant human N-terminal GST/C-terminal Myc-tagged MAPKAPK2 (46 to 400 residues) expressed in Escherichia coli assessed as remaining activity at 1 uM using KKLNRTLSVA as substrate incubated for 30 mins in presence of [gamma-33P]ATP by filter binding method relative to control", "method_in_brief": "(§4)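 Incubations ran robotically for 30 min at room temperature (21 °C) under linear conditions. Results are percent activity remaining versus controls without compound, as the mean of triplicates ± S.D.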"}, "[8]": {"target": "Mitogen-activated protein kinase; ERK1/ERK2 (Homo sapiens) (UniProt P27361+P28482)", "sequence (P27361 whole entry, looked up)": "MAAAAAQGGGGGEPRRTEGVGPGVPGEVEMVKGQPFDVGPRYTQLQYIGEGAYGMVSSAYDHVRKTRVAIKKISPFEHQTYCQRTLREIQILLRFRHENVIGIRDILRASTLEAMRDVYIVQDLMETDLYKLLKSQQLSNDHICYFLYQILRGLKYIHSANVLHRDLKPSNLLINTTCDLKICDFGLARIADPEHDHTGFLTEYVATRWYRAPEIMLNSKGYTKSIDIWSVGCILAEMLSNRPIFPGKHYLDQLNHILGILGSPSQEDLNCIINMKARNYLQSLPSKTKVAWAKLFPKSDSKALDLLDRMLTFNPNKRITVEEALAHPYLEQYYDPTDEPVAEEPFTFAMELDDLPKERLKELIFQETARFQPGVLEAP", "sequence (P28482 whole entry, looked up)": "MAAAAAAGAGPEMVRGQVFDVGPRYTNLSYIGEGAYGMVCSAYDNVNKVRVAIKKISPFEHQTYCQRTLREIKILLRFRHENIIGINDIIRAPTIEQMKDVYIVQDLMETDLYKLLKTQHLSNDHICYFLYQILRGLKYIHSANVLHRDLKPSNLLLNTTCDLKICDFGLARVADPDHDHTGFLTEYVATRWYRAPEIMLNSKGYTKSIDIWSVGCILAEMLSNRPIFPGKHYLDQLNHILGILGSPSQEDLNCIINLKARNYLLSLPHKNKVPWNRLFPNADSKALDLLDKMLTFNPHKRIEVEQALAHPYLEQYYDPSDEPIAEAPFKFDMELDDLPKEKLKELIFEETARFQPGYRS", "assay": "Inhibition of ERK1/2 in serum starved/PMA-stimulated HEK293 cells assessed as reduction in RSK phosphorylation at T573 residues at 1 uM incubated for 30 mins by immunoblot analysis", "assay_type": "cell-based"}, "[9]": {"target": "Dual specificity tyrosine-phosphorylation-regulated kinase 2 (Homo sapiens) (UniProt Q92630)", "assay": "Inhibition of recombinant human N-terminal GST-tagged DYRK2 (3 to 528 residues) expressed in Escherichia coli assessed as remaining activity at 1 uM using KKISGRLSPIMTEQ as substrate incubated for 30 mins in presence of [gamma-33P]ATP by filter binding method relative to control", "method_in_brief": "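Run robotically for 30 min at 21 °C under linear conditions. Compound at 1 or 10 µM. Percentage activity remaining versus control without compound, triplicate mean ± S.D.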"}, "[10]": {"target": "Serine/threonine-protein kinase PAK 4 (Homo sapiens) (UniProt O96013)", "sequence (O96013 whole entry, looked up, the tested form may be a part)": "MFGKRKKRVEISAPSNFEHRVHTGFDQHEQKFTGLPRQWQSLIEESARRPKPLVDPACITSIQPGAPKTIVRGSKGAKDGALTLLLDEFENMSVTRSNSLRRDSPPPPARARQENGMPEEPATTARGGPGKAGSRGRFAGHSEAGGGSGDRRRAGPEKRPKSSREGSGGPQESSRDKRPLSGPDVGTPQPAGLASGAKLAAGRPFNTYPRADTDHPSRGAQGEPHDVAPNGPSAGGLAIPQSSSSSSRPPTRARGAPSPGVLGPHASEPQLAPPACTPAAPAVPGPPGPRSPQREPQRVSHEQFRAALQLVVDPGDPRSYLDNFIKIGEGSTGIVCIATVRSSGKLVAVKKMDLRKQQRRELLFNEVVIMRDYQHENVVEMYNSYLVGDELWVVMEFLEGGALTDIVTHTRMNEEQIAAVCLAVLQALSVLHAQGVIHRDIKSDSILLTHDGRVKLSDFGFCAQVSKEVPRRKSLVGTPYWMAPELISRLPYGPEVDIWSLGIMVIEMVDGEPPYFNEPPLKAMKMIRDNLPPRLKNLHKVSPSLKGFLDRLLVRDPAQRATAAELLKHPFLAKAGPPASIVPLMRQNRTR", "assay": "(§5) Inhibition of recombinant human N-terminal GST-tagged PAK4 (2 to 519 residues) expressed in Escherichia coli assessed as remaining activity at 1 uM using RRRLSFAEPG as substrate incubated for 30 mins in presence of [gamma-33P]ATP by filter binding method relative to control", "method_in_brief": "as §2"}, "[11]": {"target": "Phosphorylase b kinase gamma catalytic chain, skeletal muscle/heart isoform (Homo sapiens) (UniProt Q16816)", "assay": "Inhibition of recombinant human N-terminal GST-tagged PHKgamma1 (2 to 297 residues) expressed in Escherichia coli assessed as remaining activity at 10 uM using phosphorylase b peptide as substrate incubated for 30 mins in presence of [gamma-33P]ATP by filter binding method relative to control", "method_in_brief": "as §3"}, "[12]": {"target": "CDK2/Cyclin A2 (Homo sapiens) (UniProt P24941+P20248)", "assay": "as §5, with “CDK2” for “PAK4”, “298 residues)/N-terminal GST-tagged Cyclin A2 (171 to 432” for “519”, “YSPTSPSYSPTSPSYSPTSPKKK” for “RRRLSFAEPG”", "method_in_brief": "as §4"}, "[13]": {"target": "Tyrosine-protein kinase BTK (Homo sapiens) (UniProt Q06187)", "assay": "Inhibition of recombinant human N-terminal His6-tagged BTK (2 to 659 residues) expressed in baculovirus infected Sf21 cells assessed as remaining activity at 10 uM using KVEKIGEGTYGVVYK as substrate incubated for 30 mins in presence of [gamma-33P]ATP by filter binding method relative to control", "method_in_brief": "as §3"}, "[14]": {"target": "mTORC2 (Homo sapiens) (UniProt P42345+Q6R327+Q9BVC4+Q9BPZ7)", "conditions": "HEK293, dose 100-1000 nM, time 20.0 min"}, "[15]": {"target": "Phosphatidylinositol 4-phosphate 3-kinase C2 domain-containing subunit beta (Homo sapiens) (UniProt O00750)", "sequence (O00750 whole entry, the tested form may be a part)": "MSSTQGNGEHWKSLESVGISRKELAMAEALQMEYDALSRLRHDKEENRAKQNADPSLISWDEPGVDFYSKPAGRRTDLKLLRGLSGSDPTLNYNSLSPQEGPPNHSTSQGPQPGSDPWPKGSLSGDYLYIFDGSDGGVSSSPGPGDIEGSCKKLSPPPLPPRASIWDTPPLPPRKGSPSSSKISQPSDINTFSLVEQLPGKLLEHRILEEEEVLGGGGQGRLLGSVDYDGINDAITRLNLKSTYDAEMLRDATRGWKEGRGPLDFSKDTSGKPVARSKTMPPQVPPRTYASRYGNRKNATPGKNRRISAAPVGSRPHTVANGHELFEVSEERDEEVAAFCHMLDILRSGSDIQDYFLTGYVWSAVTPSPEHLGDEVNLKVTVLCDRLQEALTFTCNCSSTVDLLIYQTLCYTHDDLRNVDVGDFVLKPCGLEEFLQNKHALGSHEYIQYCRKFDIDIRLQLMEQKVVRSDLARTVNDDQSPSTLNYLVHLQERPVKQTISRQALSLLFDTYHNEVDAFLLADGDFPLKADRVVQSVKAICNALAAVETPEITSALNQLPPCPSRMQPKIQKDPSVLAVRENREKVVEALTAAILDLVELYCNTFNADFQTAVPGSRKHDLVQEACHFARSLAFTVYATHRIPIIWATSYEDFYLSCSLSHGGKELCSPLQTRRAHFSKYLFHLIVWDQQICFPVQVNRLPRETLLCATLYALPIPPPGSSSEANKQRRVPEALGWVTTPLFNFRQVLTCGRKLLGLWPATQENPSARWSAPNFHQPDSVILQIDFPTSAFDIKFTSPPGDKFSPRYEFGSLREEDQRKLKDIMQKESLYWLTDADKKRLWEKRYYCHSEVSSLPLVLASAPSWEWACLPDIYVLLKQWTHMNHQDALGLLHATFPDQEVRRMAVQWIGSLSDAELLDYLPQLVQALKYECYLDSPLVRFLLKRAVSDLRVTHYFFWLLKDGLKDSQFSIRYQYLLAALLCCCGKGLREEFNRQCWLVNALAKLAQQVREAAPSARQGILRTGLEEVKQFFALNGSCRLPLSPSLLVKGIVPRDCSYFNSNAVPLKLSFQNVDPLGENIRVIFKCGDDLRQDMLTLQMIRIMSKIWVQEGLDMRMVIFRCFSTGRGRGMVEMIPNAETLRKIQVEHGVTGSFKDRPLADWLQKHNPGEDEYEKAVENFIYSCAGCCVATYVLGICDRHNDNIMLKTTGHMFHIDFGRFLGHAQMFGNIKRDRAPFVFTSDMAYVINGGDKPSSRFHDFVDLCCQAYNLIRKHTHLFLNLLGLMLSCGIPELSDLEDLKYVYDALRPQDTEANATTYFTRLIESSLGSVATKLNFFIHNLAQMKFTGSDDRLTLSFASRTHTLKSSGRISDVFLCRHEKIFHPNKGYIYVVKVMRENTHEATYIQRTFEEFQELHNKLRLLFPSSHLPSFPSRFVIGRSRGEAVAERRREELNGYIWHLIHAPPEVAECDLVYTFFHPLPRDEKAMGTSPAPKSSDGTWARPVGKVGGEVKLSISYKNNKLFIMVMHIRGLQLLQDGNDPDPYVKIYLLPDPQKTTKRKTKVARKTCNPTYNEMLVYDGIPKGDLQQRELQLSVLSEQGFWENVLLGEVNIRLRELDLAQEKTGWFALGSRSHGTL", "assay": "Inhibition of PI3KC2beta (unknown origin) assessed as remaining activity at 10 uM using phosphatidylinositol as substrate incubated for 30 mins in presence of ATP relative to control", "method_in_brief": "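PI3KC2β assayed with 20 μM phosphatidylinositol, 0.2 mM ATP, 2 mM MgCl2, in Tris/HCl pH 7.5 with CHAPS, 30 min at room temperature. Stopped with EDTA, product detected by time-resolved FRET competition with PtdIns3P–biotin and SGK PX domain. Activity as % of no-compound control, triplicate.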"}, "[16]": {"target": "Casein kinase I isoform delta (Homo sapiens) (UniProt P48730)", "assay": "Inhibition of recombinant human N-terminal GST-tagged CK1delta (1 to 415 residues) expressed in Escherichia coli assessed as remaining activity at 10 uM using RRKDLHDDEEDEAMSITA as substrate incubated for 30 mins in presence of [gamma-33P]ATP by filter binding method relative to control", "method_in_brief": "as §1"}},
  "note": "Activity calls are given as the source filed them. The rule behind the calls is not given here.",
  "data": [
    {"smiles": "COc1ccc(-c2ccc3c(N4CCOCC4)nc(N4C[C@@H](C)O[C@@H](C)C4)nc3n2)cc1CO", "note": "[Ku-0063794]", "values": [
      {"measurement": "Activity", "setting": "[1]", "value": 87, "unit": "%"},
      {"measurement": "Activity", "setting": "[2]", "value": 78, "unit": "%"},
      {"measurement": "Activity", "setting": "[3]", "value": 89, "unit": "%"},
      {"measurement": "inhibition", "setting": "[4]", "value": "Active"},
      {"measurement": "Activity", "setting": "[5]", "value": 111, "unit": "%"},
      {"measurement": "Activity", "setting": "[6]", "value": 87, "unit": "%"},
      {"measurement": "Activity", "setting": "[7]", "value": 98, "unit": "%"},
      {"measurement": "inhibition", "setting": "[8]", "value": "inactive"},
      {"measurement": "Activity", "setting": "[9]", "value": 92, "unit": "%"},
      {"measurement": "Activity", "setting": "[10]", "value": 110, "unit": "%"},
      {"measurement": "Activity", "setting": "[11]", "value": 116, "unit": "%"},
      {"measurement": "Activity", "setting": "[12]", "value": 89, "unit": "%"},
      {"measurement": "Activity", "setting": "[13]", "value": 81, "unit": "%"},
      {"measurement": "inhibition", "setting": "[14]", "value": "Active"},
      {"measurement": "Activity", "setting": "[15]", "value": 82, "unit": "%"},
      {"measurement": "Activity", "setting": "[16]", "value": 109, "unit": "%"}
    ]}
  ]
}
